From ChEMBL document CHEMBL4689842, “EUbOPEN Chemogenomics Library wave 1” (2021)
Several values for one entry are separate records, joined by “and”; a condition that tells them apart may be missing. Equal values may be shown once.

Test system: U2OS
Experiment: Multiplex assay against U2OS
Format: toxicity, cell-based
Settings: human, 10 µM, compound concentration 10 uM
Summary of the method: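 Hoechst33342, BioTracker Green Microtubule Cytoskeleton Dye, MitoTracker Red and Annexin V Alexa Fluor 680 were added to live cells at seeding, and imaging on a CQ1 microscope at 37°C and 5% CO2 followed compound addition. Gating by CellPathfinder machine learning separated cells into Hoechst high-intensity objects or normal cells, then normal cells into healthy, pyknosed or fragmented nuclei, then pyknosed cells into mitotic or apoptotic. Per cents of healthy-nucleus cells are reported for the tubulin, mitochondrial-mass and membrane-permeability phenotypes.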

In the case of CCN(CC)S(=O)(=O)Nc1cccc(-c2ccc3c(NC(=O)C4CC4)n[nH]c3c2)c1, the “Population Apoptotic (%)” value (12 h, replicate 1) is reported as 45% and 28%, the “Population Fragmented Nuclei (%)” value (12 h, replicate 1) is reported as 7% and 4% and the “Population Healthy Nuclei (%)” value (12 h, replicate 1) is reported as 83% and 87%. The “Population Hoechst High Intensity Objects (%)” value (12 h, replicate 1) was 2% and 3%, the “Population Membrane Permeable-Phenotype (%)” value (12 h, replicate 1) was 16% and 7% and the “Population Mitochondria Different-Phenotype (%)” value (12 h, replicate 1) was 10% and 26%. For the same molecule, the “Population Mitotic Cells (%)” value (12 h, replicate 1) was 55% and 71%, the “Population Normal (%)” value (12 h, replicate 1) was 97% and 96% and the “Population Pyknosed Nuclei (%)” value (12 h, replicate 1) was 9% and 8%. For the same molecule, the “Population Tubulin-Different-Phenotype (%)” value (12 h, replicate 1) was 8% and 17%, the “Total Cell Count” value (12 h, replicate 1) was 177 and 289 and the “Population Apoptotic (%)” value (12 h, replicate 2) was 0% and 16%. The “Population Fragmented Nuclei (%)” value (12 h, replicate 2) was 9% and 8%, the “Population Healthy Nuclei (%)” value (12 h, replicate 2) was 80% and 85% and the “Population Hoechst High Intensity Objects (%)” value (12 h, replicate 2) was 5% and 14%. The “Population Mitotic Cells (%)” value (12 h, replicate 2) was 100% and 83%, the “Population Normal (%)” value (12 h, replicate 2) was 94% and 85% and the “Population Pyknosed Nuclei (%)” value (12 h, replicate 2) was 10% and 5%. The “Population Tubulin-Different-Phenotype (%)” value (12 h, replicate 2) was 20% and 13%, the “Total Cell Count” value (12 h, replicate 2) was 120 and 259 and the “Population Apoptotic (%)” value (24 h, replicate 1) was 21%. The “Population Healthy Nuclei (%)” value (24 h, replicate 1) was 70% and 92%, the “Population Hoechst High Intensity Objects (%)” value (24 h, replicate 1) was 3% and 2% and the “Population Mitochondria Different-Phenotype (%)” value (24 h, replicate 1) was 13% and 26%. For the same molecule, the “Population Mitotic Cells (%)” value (24 h, replicate 1) was 78%, the “Population Normal (%)” value (24 h, replicate 1) was 96% and 97% and the “Population Pyknosed Nuclei (%)” value (24 h, replicate 1) was 21%. The “Total Cell Count” value (24 h, replicate 1) was 241 and 253, the “Population Apoptotic (%)” value (24 h, replicate 2) was 20% and 28% and the “Population Fragmented Nuclei (%)” value (24 h, replicate 2) was 13% and 6%. For the same molecule, the “Population Healthy Nuclei (%)” value (24 h, replicate 2) was 68% and 87%, the “Population Hoechst High Intensity Objects (%)” value (24 h, replicate 2) was 6% and 8% and the “Population Membrane Permeable-Phenotype (%)” value (24 h, replicate 2) was 18% and 6%. For the same molecule, the “Population Mitochondria Different-Phenotype (%)” value (24 h, replicate 2) was 17% and 29%, the “Population Mitotic Cells (%)” value (24 h, replicate 2) was 79% and 71% and the “Population Normal (%)” value (24 h, replicate 2) was 93% and 91%. For the same molecule, the “Population Tubulin-Different-Phenotype (%)” value (24 h, replicate 2) was 22% and the “Total Cell Count” value (24 h, replicate 2) was 134 and 195.
